Test results from ChEMBL document CHEMBL3621189, “Identification of non-peptidic cysteine reactive fragments as inhibitors of cysteine protease rhodesain” (Bioorg Med Chem Lett, 2015).
Activity calls are given as the source filed them. No cut-off for these calls is given here.

Experiments:
[1] = biological target: Rhodesain (Trypanosoma brucei rhodesiense) (UniProt Q95PM0); assay: Inhibition of Trypanosoma brucei rhodesiense Rhodesain expressed in Pichia pastoris using Z-Phe-Arg-AMC as substrate at 10 uM preincubated for 30 mins followed by substrate addition by fluorescence assay relative to control
Rhodesain (Trypanosoma brucei rhodesiense), sequence (Q95PM0 1-450): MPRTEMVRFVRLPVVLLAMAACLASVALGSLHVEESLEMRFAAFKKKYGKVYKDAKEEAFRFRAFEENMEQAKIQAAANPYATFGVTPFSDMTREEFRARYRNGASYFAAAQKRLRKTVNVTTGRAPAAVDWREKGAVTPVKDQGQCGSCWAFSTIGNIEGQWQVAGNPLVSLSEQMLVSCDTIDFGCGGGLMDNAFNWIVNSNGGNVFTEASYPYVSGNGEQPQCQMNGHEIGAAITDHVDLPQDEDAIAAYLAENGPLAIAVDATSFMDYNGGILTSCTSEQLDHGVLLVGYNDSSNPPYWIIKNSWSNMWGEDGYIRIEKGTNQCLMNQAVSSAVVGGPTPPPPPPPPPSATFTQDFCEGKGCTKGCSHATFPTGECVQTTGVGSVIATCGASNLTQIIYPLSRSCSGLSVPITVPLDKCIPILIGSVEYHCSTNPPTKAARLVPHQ
In short: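 Single-concentration enzymatic screen of a 200-member cysteine-reactive electrophilic fragment library at 10 μM against rhodesain, scored as percent inhibition. Actives were retested at 10 μM in a confirmatory enzymatic assay.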

[2] = tested on: Trypanosoma brucei brucei; assay: Antitrypanosomal activity against Trypanosoma brucei brucei 427 assessed as growth inhibition after 24 hrs by Alamar Blue assay; type: functional, organism-based; details: Trypanosoma brucei, 427, 24 h
[3] = biological target: Rhodesain (Trypanosoma brucei rhodesiense) (UniProt Q95PM0); assay: Time-dependent inhibition of Trypanosoma brucei rhodesiense Rhodesain expressed in Pichia pastoris using Z-Phe-Arg-AMC as substrate assessed as ratio of Kinact to Ki preincubated for 30 mins followed by substrate addition measured for 7 mins by fluorescence assay
[4] = tested on: HepG2; assay: Cytotoxicity against human HepG2 cells after 72 hrs by MTT assay; type: cell-based; details: HepG2, 72 h

Structure (SMILES)	inhibition [1]	IC50 [2]	inhibition [3]	IC50 [4]	Ratio [3]
COC(=O)/C=C/CNC(=O)C1CCN(C(=O)CC(C)C)CC1	< 40%	> 50 µM	inactive	> 150 µM	–
COC(=O)/C=C/CNC(=O)c1cc(-c2ccc(C)cc2)on1	–	43.4 µM	–	> 150 µM	13.2 M⁻¹ s⁻¹
Cc1ccc(-c2cc(C(=O)NC/C=C/S(C)(=O)=O)no2)cc1	< 40%	29.5 µM	inactive	76 µM	–
Cc1nc(-c2ccccc2F)sc1C(=O)NC/C=C/S(C)(=O)=O	< 40%	30.2 µM	–	69 µM	3.47 M⁻¹ s⁻¹
COC(=O)/C=C/CNC(=O)c1sc(-c2ccccc2F)nc1C	–	30.3 µM	–	> 150 µM	18.3 M⁻¹ s⁻¹
CC(C)CC(=O)N1CCC(C(=O)NC/C=C/S(C)(=O)=O)CC1	< 40%	> 50 µM	inactive	> 150 µM	–
